Activity calls are given as the source filed them. The rule behind the calls is not given here. Positions of bridges follow the written chain, without caps; N, C: chain ends. Residues, ends and D or L forms follow the SMILES beside them. *: point of attachment. Octanoyl = CCCCCCCC(=O)*
Tests used:
in vivo = settings: mouse, iv, 2.5 mg/kg
[1] = Half life in human plasma at 10 uM by MS/MS analysis; type: ADME, cell-free
Neuropilin-1 [2] = biological target: T1, Neuropilin-1 (Homo sapiens, UniProt O14786); assay: Binding affinity to recombinant human NRP1 extracellular domain by SPR method
Neuropilin-1 [3] = biological target: T1, Neuropilin-1; assay: Binding affinity to N-terminal His6-tagged recombinant human NRP1-b1 domain expressed in Escherichia coli Rosetta Gami 2 (DE3) pLysS cells at 200 uM treated every 2 mins by ITC method
HUVEC [4] = assay: Antimigratory activity in HUVEC assessed as delay in VEGFA-induced wound closure at 30 uM after 5 days; type: functional, cell-based; settings: Homo sapiens
Method in brief: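 HUVECs were starved overnight in 1% EBM, then wounded at 95% confluence. Wells received 1% EGM with 0.1% DMSO, 25 ng/mL VEGF-A and/or 30 μM compound. Migration into the wound was imaged every 2 h by live-cell imaging. Three independent experiments, 12 replicates per treatment.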

Mus musculus [5] = assay: Cmax in BALB/c mouse at 2 mg/kg, iv administered as bolus dose by LC-MS method; type: ADME, organism-based; design: dose 2 mg/kg, route intravenous; settings: in vivo
Method in brief: (§1)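 Female BALB/c mice, 6–8 weeks old, received 2 mg/kg as a tail-vein bolus formulated in 7.5% DMSO. Blood was taken by cardiac puncture at 5, 15, 30, 60, 180 and 240 min. Plasma was separated by centrifugation, snap-frozen and assayed by LC-MS/MS with electrospray ionization.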

Mus musculus [6] = assay: Volume of distribution in BALB/c mouse at 2 mg/kg, iv administered as bolus dose by LC-MS method; type: ADME, organism-based; settings: in vivo
Method in brief: as §1

Mus musculus [7] = assay: Half life in BALB/c mouse at 2 mg/kg, iv administered as bolus dose by LC-MS method; type: ADME, organism-based; settings: in vivo
Method in brief: as §1

HUVEC [8] = assay: Antimigratory activity in HUVEC at 30 uM after 4 hrs by transwell assay; type: functional, cell-based; settings: Homo sapiens
Method in brief: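 HUVECs (1.5×10^5 per well, serum-free EBM) were placed in upper inserts with 8 µm pores. The bottom chamber held serum-free medium with 25 ng/mL VEGF-A, 0.1% DMSO, 30 μM compound, or VEGF-A plus compound. After 4 h at 37 °C, cells that migrated were stained and counted in three random fields; five independent experiments.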

Homo sapiens [9] = organism: Homo sapiens; assay: Antiinvasive activity in VEGFA-induced NRP1 expressing human A375P spheroids at 30 uM after 7 days; type: functional
Neuropilin-1 [10] = biological target: T1, Neuropilin-1; assay: Inhibition of VEGF-A-stimulated NRP1-mediated VEGFR2 phosphorylation at Tyr1175 in HUVEC at 30 uM preincubated for 30 mins followed by VEGFA stimulation measured after 10 mins by immunoblot method relative to control; type: cell-based
Method in brief: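 Confluent HUVECs serum-starved 16 h in 0.5% serum, preincubated 30 min with 3, 10 or 30 µM compound, 0.1% DMSO or medium, then 1 ng/mL VEGF-A for 10 min. RIPA lysates were immunoblotted. Densitometry of pVEGF-R2/KDR was normalised to total VEGF-R2/KDR, from three independent experiments, means ± SEM.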

[11] = biological target: T2, Neuropilin-2 (Homo sapiens) (UniProt O60462); assay: Binding affinity to His6-tagged recombinant human NRP2 at 62.5 to 1000 nM treated for 60 secs by SPR method
T2 sequence (whole entry): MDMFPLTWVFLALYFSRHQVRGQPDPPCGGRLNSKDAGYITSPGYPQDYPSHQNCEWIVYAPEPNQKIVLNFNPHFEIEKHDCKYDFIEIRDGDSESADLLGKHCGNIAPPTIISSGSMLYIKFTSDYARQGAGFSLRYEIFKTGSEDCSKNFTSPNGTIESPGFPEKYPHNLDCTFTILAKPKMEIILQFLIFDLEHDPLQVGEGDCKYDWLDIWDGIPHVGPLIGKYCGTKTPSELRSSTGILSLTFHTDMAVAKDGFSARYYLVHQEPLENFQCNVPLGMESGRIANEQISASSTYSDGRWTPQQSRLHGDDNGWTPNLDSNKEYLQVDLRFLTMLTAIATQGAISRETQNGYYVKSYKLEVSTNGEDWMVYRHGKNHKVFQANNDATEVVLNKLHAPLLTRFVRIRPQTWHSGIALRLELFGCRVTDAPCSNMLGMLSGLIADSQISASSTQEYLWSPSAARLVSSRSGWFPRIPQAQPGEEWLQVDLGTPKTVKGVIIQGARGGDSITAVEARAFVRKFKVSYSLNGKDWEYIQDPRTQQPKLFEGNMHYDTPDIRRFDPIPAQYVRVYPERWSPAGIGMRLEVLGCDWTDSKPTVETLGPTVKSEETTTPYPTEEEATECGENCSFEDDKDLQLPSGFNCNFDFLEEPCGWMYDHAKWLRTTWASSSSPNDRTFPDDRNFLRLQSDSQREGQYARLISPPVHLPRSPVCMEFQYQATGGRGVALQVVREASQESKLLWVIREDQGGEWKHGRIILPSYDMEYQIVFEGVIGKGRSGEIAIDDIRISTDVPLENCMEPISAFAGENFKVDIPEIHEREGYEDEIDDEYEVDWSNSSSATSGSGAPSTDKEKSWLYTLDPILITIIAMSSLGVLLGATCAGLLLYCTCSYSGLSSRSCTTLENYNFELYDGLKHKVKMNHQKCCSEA

Aorta = assay: Antiangiogenic activity in wild type C57Bl/6 mouse aortic ring assessed as inhibition of VEGFA-induced vessel sprouting at 30 uM after 7 days relative to control; type: functional
Method in brief: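 Thoracic aortas from female wild-type C57Bl/6 mice were cut into 0.5 mm rings, serum-starved overnight, and embedded in rat-tail type 1 collagen. Rings were cultured in OptiMEM with 2.5% FBS containing 0.1% DMSO, 25 ng/mL VEGF-A and/or 30 μM compound at 37 °C for 7 days, with medium changed on days 3 and 5. They were then fixed and stained with isolectin B4 and SMA, and sprout area was quantified by image analysis.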

Mus musculus [12] = organism: Mus musculus; assay: Immunomodulating activity in C57/Bl6 mouse Nrp1-positive Treg cells assessed as inhibition of glioma conditioned media-induced TGFbeta production at 500 nM preincubated for 2 hrs followed by glioma conditioned media challenge measured after 12 hrs by ELISA; type: functional
Method in brief: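 CD4+ Nrp1+ splenic T cells from 6-week-old C57/Bl6 mice were plated at 200000 per well on anti-CD3ε with anti-CD28 and expanded 72 h. Cells were pretreated 2 h with DMSO or 500 nM compound. They were then given 50% conditioned medium from serum-starved GL261 cells, and TGFβ was measured by ELISA after 12 h.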

Homo sapiens [13] = organism: Homo sapiens; assay: Antiinvasive activity in NRP1 expressing human A375P spheroids at 30 uM after 7 days; type: functional
Mus musculus [14] = assay: AUC (infinity) in BALB/c mouse at 2 mg/kg, iv administered as bolus dose by LC-MS method; type: ADME, organism-based; design: dose 2 mg/kg, route intravenous, time infinity; settings: in vivo
Method in brief: as §1

Mus musculus [15] = assay: Tmax in BALB/c mouse at 2 mg/kg, iv administered as bolus dose by LC-MS method; type: ADME, organism-based; settings: in vivo
Method in brief: as §1

HUVEC [16] = assay: Antimigratory activity in VEGFA-induced HUVEC at 30 uM after 4 hrs by transwell assay relative to control; type: functional, Homo sapiens
Method in brief: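 Transwell chemotaxis used 8 µm pore PET inserts. The bottom chamber held serum-free medium with or without 25 ng/mL VEGF-A, 0.1% DMSO, or 30 µM compound. HUVECs in serum-free EBM were added to the top chamber and incubated at 37 °C for 4 h. Non-migrated cells were removed, and membranes were fixed and stained. Migrated cells were counted in three random fields per well across five independent experiments, reported as mean ± SEM.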

Neuropilin-1 [17] = biological target: T1, Neuropilin-1; assay: Inhibition of biotinylated VEGF-A binding to N-terminal His6-tagged recombinant human NRP1-b1 domain expressed in Escherichia coli Rosetta Gami 2 (DE3) pLysS cells after 2 hrs
HUVEC [18] = assay: Antiangiogenic activity in HUVEC co-cultured with HDF assessed as inhibition of VEGFA-induced tubular network length at 30 uM after 4 days by immunofluorescence method relative to control; type: functional; settings: Homo sapiens, 96 h
Method in brief: (§2)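 HDF were grown to confluence in 24-well plates and 10000 HUVECs were seeded on top in endothelial growth medium with 1% FBS. Cocultures received 0.1% DMSO, VEGF 25 ng/mL, 30 μM compound, or compound plus VEGF, for 4 days at 37 °C. They were ethanol-fixed and stained for von Willebrand factor. Branch points, network area and length were scored in four fields per well; three independent experiments.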

HUVEC [19] = assay: Antiangiogenic activity in HUVEC co-cultured with HDF assessed as inhibition of number of VEGFA-induced branch points in tubular networks at 30 uM after 4 days by immunofluorescence method relative to control; type: functional; settings: Homo sapiens, 96 h
Method in brief: as §2

Neuropilin-1 [20] = biological target: T1, Neuropilin-1; assay: Inhibition of biotinylated VEGF-A binding to human NRP1 expressed in human DU145 cells after 2 hrs; type: cell-based
Neuropilin-1 [21] = biological target: T1, Neuropilin-1; assay: Binding affinity to N-terminal His6-tagged recombinant human NRP1-b1 domain expressed in Escherichia coli Rosetta Gami 2 (DE3) pLysS cells by SPR method
Method in brief: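 Human NRP1-b1 (residues 273–427, His6-tagged) was amine-coupled to a CM5 chip at high and low density; an unmodified spot served as reference. Runs were at 25 °C in PBS with 0.05% P20 and 3% DMSO. Compound was tested as 2-fold dilutions from 16 µM to 31 nM with 60 s injections. KD was taken from steady-state responses, DMSO-corrected; mean ± SD of the two surfaces.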

T1 sequence (O14786 whole entry, the tested form may be a part): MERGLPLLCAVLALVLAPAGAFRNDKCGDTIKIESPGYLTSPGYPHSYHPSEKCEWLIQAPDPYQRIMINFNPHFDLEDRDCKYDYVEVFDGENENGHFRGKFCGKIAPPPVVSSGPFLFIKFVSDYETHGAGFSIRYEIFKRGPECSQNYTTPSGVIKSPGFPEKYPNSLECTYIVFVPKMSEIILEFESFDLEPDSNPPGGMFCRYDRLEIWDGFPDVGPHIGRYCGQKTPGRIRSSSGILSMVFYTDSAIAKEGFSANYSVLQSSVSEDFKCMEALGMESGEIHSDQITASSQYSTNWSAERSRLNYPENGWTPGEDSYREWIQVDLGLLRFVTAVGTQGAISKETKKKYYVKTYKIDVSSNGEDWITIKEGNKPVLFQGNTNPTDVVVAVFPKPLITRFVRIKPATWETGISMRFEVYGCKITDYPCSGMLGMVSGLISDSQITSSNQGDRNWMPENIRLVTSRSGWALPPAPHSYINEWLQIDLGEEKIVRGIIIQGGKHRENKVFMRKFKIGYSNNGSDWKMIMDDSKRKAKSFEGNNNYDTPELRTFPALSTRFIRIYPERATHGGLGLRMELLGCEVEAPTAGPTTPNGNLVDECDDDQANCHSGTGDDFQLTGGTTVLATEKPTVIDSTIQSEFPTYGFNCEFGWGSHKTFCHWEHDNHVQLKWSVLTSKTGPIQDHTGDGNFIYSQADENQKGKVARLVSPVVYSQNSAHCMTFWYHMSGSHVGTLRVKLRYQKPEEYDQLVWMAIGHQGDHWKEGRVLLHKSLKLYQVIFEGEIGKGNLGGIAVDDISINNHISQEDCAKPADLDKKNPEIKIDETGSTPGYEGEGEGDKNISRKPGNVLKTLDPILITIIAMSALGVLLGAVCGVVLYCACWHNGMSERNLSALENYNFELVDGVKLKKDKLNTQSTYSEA

## N=C(N)NCCC[C@H](NC(=O)c1sccc1NS(=O)(=O)c1cccc2nsnc12)C(=O)O
In vivo
  half-life: 30 min

## CCCCCCCC(=O)N[C@@H](CO)C(=O)N[C@H]1CSSC[C@@H]2NC(=O)[C@H]([C@@H](C)O)NC(=O)[C@H](CCCNC(=N)N)NC(=O)[C@H](CCC(=O)O)NC(=O)[C@H](CC(N)=O)NC(=O)[C@H](CC(C)C)NC(=O)[C@H](CCC(=O)O)NC(=O)[C@H](CC(C)C)NC(=O)[C@H](CCC(N)=O)NC(=O)[C@H](CCCNC(=N)N)NC(=O)[C@H](C)NC(=O)[C@H](CCCCN)NC(=O)[C@H](CSSC[C@@H](C(=O)N[C@@H](CC(=O)O)C(=O)N[C@@H](CCCCN)C(=O)N3CCC[C@H]3C(=O)N[C@@H](CCCNC(=N)N)C(=O)N[C@@H](CCCNC(=N)N)C(N)=O)NC(=O)[C@H](CCCNC(=N)N)NC2=O)NC(=O)[C@H](CCCNC(=N)N)NC(=O)[C@H](CO)NC(=O)[C@H](CC(=O)O)NC(=O)[C@H]([C@@H](C)O)NC(=O)[C@H](CC(N)=O)NC(=O)[C@H](CCCCN)NC1=O (Octanoyl-SCKNTDSRCKARQLELNERTCRCDKPRR-NH2; disulfide 2-21, 9-23)
[1]
  half-life at 10 µM: < 5 min
Neuropilin-1 [2]
  Kd: 0.076 µM

## N=C(N)NCCC[C@H](NC(=O)c1sccc1NS(=O)(=O)c1cc(-c2ccc(CN)cc2)cc2c1OCC2)C(=O)O
Neuropilin-1 [3]
  Ka: 4.14 ×10⁶ /M
HUVEC [4]
  Activity: Active
Mus musculus [5]
  Cmax: 1678 ng/mL
Mus musculus [6]
  Vd: 4.39682 L/kg
Mus musculus [7]
  t1/2: 257 min
HUVEC [8]
  Activity: inactive
Homo sapiens [9]
  Activity: Active
Neuropilin-1 [10]
  inhibition: 50%
[11]
  Activity: inactive
Aorta
  fold change (FC): 7
Mus musculus [12]
  inhibition: Active
Homo sapiens [13]
  Activity: inactive
Mus musculus [14]
  AUC: 2379 ng·h/mL
Mus musculus [15]
  Tmax: 4.8 min
HUVEC [16]
  Activity: >60%
Neuropilin-1 [17]
  IC50: 0.609 µM
HUVEC [18]
  inhibition at 30 µM: 40%
HUVEC [19]
  inhibition at 30 µM: 41%
Neuropilin-1 [20]
  IC50: 1.6 µM
Neuropilin-1 [21]
  Kd: 1.32 µM

Reference: ChEMBL document CHEMBL4177756, “Small Molecule Neuropilin-1 Antagonists Combine Antiangiogenic and Antitumor Activity with Immune Modulation through Reduction of Transforming Growth Factor Beta (TGFβ) Production in Regulatory T-Cells” (J Med Chem, 2018)
